Screening data from PubChem.
Hits are enriched below; roughly 5.8% of the tested compounds scored in any of these assays.
IDH1 R132H inh: blocks human IDH1 R132H reductase activity; 70,000 tested, 0.18% active; inhibition, % at 10 µM; diaphorase/resazurin fluorescence, 60 min; O75874; in the data active = inhibition above about 34%; inconclusive = no clear call, values can overlap the other calls; inactive = below about 11%;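 note: 0% = DMSO and 100% = no enzyme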
T cruzi growth-1: T. cruzi proliferation inhibition; 77,000 tested, 5.9% active; T. cruzi beta-gal in NIH3T3, GalScreen luminescence, 90 h; inhibition, % at 8.34 µM;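 active = mean inhibition above about 93%, with at least 55% of replicates each passing it, limit read from the data, passing the limit was not always enough; inconclusive = only one of those two conditions holds; inactive = neither condition holds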
Pf Dd2 inh: inhibitors of Plasmodium falciparum Dd2 growth. P. falciparum Dd2 growth, SYBR Green, 72 h; hits give low values. activity change, % at 10 µM. 94,000 tested, 2.3% active. AID 1159554; in the data active = activity change below about -80%; inconclusive = no clear call, values can overlap the other calls
KDM4C inh: KDM4C (human) demethylase inhibition; GST-KDM4C 2-372, H3K9me3 peptide, LANCE TR-FRET; 96,000 tested, 0.15% active; Q9H3R0; inhibition, % at 12.5 µM;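 active = mean replicate inhibition above about 25%, with at least 55% of replicates also reaching it, limit read from the data, passing the limit was not always enough; inconclusive = only one of those two conditions met; inactive = neither condition met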
Target sequence (Q9H3R0 2-372 limits assumed): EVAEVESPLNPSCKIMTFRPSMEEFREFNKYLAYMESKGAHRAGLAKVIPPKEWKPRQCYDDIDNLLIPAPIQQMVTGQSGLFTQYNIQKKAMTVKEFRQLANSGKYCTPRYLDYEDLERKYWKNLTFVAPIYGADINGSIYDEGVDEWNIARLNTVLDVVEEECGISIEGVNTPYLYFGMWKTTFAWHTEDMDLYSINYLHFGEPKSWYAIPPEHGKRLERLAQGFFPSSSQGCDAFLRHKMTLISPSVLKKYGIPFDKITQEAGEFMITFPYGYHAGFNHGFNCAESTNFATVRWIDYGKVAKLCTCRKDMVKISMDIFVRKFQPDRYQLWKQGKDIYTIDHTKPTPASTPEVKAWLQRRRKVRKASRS
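material = GST-tagged GASC-1 (JMJD2C) catalytic fragment, aa 2-372 | amount = enzyme final amount 10 nM | medium = HEPES buffer, pH 7.5, plus ascorbate | also added = H3K9me3 peptide substrate, Fe(II), 2-oxoglutarate | dosing = single dose | times = 30 min demethylation and 1 h detection at room temperature | detection = LANCE TR-FRET | read-out basis = Fall in 671/618 emission ratio as inhibition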
T cruzi growth-2: Trypanosoma cruzi proliferation inhibition. inhibition, % at 8.35 µM. T. cruzi beta-gal in NIH3T3, GalScreen luminescence, 90 h. 5,600 tested, 72% active. shares compounds with T cruzi growth-1. AID 651739;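 active = mean replicate inhibition above about 95% and at least 55% of replicates individually reaching it, limit read from the data; inconclusive = only one of the two criteria is met; inactive = neither criterion is met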
T cruzi growth-3: Trypanosoma cruzi proliferation inhibition | shares compounds with T cruzi growth-1 | T. cruzi beta-gal in NIH3T3, GalScreen luminescence, 90 h | inhibition, % at 2.09 µM | 5,600 tested, 21% active | AID 651740;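 active = mean inhibition above about 95%, with at least 55% of replicates also reaching it, limit read from the data; inconclusive = meets just one of the two conditions; inactive = meets neither condition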;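 note: plate controls were neutral control median for no effect and positive control median for full effect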
NIH3T3 tox: cytotoxicity in mouse NIH/3T3 fibroblasts. cytotoxicity (signal decrease), % at 8.35 µM. NIH/3T3 viability, CellTiter-Glo ATP luminescence, 90 h. AID 651742. shares compounds with T cruzi growth-1. 5,600 tested, 14% active;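 active = mean signal decrease across replicates above about 35% based on untreated-well scatter, with enough replicates individually passing, limit read from the data; inconclusive = no rule stated though some were filed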;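 note: 0% = median of neutral control wells and 100% = median of positive control wells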
NIH3T3 tox 2: NIH/3T3 (mouse) viability loss; inhibition, % at 24.9 µM; shares compounds with T cruzi growth-1; NIH/3T3 viability, CellTiter-Glo ATP luminescence, 90 h; 5,600 tested, 56% active;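 active = mean loss of cell viability signal at or above a set limit, and enough replicates individually reaching it; inconclusive = meets only the mean limit or only the replicate share; inactive = meets neither condition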;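 note: 0% = median of neutral control wells and 100% = median of positive control wells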
Active calls of the source: *; ? = inconclusive; · = no result given; ! = not active in a repeat.

SMILES | IDH1 R132H inh | T cruzi growth-1 | Pf Dd2 inh | KDM4C inh | T cruzi growth-2 | T cruzi growth-3 | NIH3T3 tox | NIH3T3 tox 2
O=C(C[C@H]1C[C@H]2c3cc(NS(=O)(=O)c4ccc(F)cc4)ccc3O[C@H]2[C@H](CO)O1)NCc1ccc(-c2ccccc2)cc1 | 1 | 101* | -71 | -6 | 87 | 101* | 66* | 67*
O=C(C[C@@H]1C[C@H]2c3cc(NC(=O)Nc4ccc(C(F)(F)F)cc4)ccc3O[C@H]2[C@@H](CO)O1)NCc1ccc(Cl)cc1 | 0 | ? | -4 | 0 | 100* | 18 | 0 | 4
COc1ccccc1NC(=O)N1CC[C@H]2[C@@H]1c1cc(-c3ccc(F)cc3)ccc1N(C)[C@H]2CO | · | 101* | -66 | 1 | 106* | ? | 9 | 29*
O=C(Nc1ccc(F)cc1)N1CCCCN2[C@H](CO)[C@@H](c3ccc(-c4cccc(F)c4)cc3)[C@H]2C1 | · | 91 | -39 | -1 | · | · | · | ·
C[C@H]1CN([C@@H](C)CO)C(=O)c2cccc(NC(=O)c3nc4ccccc4s3)c2O[C@H]1CN(C)Cc1ccc(C(F)(F)F)cc1 | 0 | ? | ? | -4 | 110* | 65 | 34 | 96*
C[C@H]1CN([C@@H](C)CO)S(=O)(=O)c2ccc(C#Cc3ccccc3)cc2O[C@H]1CN(C)C(=O)Nc1ccccc1 | 0 | 3 | -35 | 0 | · | · | · | ·
CCCNC(=O)N1[C@H](CN(C)C(C)=O)[C@H](c2ccc(C3=CCCC3)cc2)[C@@H]1CO | · | ? | 6 | 3 | -4 | 0 | 2 | 3
CO[C@H]1CN(C)C(=O)c2ccc(NC(=O)c3ccccc3)cc2OC[C@@H](C)NC[C@H]1C | 0 | · | -6 | 1 | · | · | · | ·
Cc1ccccc1S(=O)(=O)N1CC[C@@H]2[C@H](CO)N(C)c3ccc(Br)cc3[C@@H]21 | · | 131* | -5 | 0 | 107* | 37 | 11 | 72*
C[C@@H]1CCCCO[C@H](CN(C)S(=O)(=O)c2ccc(Cl)cc2)[C@H](C)CN([C@@H](C)CO)C(=O)c2cc(N(C)C)ccc2O1 | 2 | 86 | -23 | -1 | · | · | · | ·
O=C(Cc1ccncc1)NCC[C@@H]1CC[C@@H](NC(=O)Nc2cccc(F)c2)[C@H](CO)O1 | 0 | 51 | -13 | -2 | · | · | · | ·
C[C@H](CO)N1C[C@H](C)[C@H](CN(C)C(=O)Nc2cccc3ccccc23)Oc2ccc(NS(C)(=O)=O)cc2CC1=O | 0 | 0 | -4 | 0 | · | · | · | ·
COCCNC(=O)C[C@H]1CC[C@@H]2[C@H](COc3ccc(NC(C)=O)cc3C(=O)N2C)O1 | · | 101* | -73 | 0 | 13 | -38 | 5 | 7
CC(C)CC#Cc1ccc2c(c1)O[C@@H](CN(C)C(=O)c1ccccc1)[C@@H](C)CN([C@H](C)CO)S2(=O)=O | 0 | · | -56 | -6 | · | · | · | ·
CCCC#Cc1ccc2c(c1)O[C@@H](CN(C)C(=O)C1CCC1)[C@H](C)CN([C@@H](C)CO)S2(=O)=O | · | 92 | -56 | -2 | · | · | · | ·
C[C@@H]1CCCCO[C@@H](CN(C)C(=O)Nc2cccc3ccccc23)[C@@H](C)CN([C@H](C)CO)C(=O)c2cc(NS(=O)(=O)c3ccc(Cl)cc3)ccc2O1 | 4 | 32 | -57 | -2 | · | · | · | ·
C[C@@H]1CCCCO[C@@H](CN(C)C(=O)Nc2ccc3c(c2)OCO3)[C@H](C)CN([C@@H](C)CO)C(=O)c2cc(NS(C)(=O)=O)ccc2O1 | 0 | -3 | -4 | · | · | · | · | ·
O=C(C[C@@H]1C[C@@H]2c3cc(NC(=O)C4CCOCC4)ccc3O[C@@H]2[C@@H](CO)O1)NCc1cccnc1 | 0 | -14 | 18 | 2 | · | · | · | ·
CCC(=O)N1CC[C@H]2[C@H](CO)Nc3ccc(-c4ccccc4)cc3[C@H]21 | · | 33 | 4 | -2 | · | · | · | ·
Cc1noc(C)c1NC(=O)Nc1ccc2c(c1)C(=O)N([C@@H](C)CO)C[C@@H](C)[C@@H](CN(C)C(=O)Nc1cccc3ccccc13)O2 | -4 | -87 | 23 | 0 | · | · | · | ·
COCC(=O)N1[C@H](C#N)[C@H](c2ccc(C#CCC3CCCC3)cc2)[C@H]1CO | · | 88 | 8 | -3 | · | · | · | ·
O=C(Nc1ccc(F)cc1)N[C@@H]1CC[C@@H](CCNC(=O)c2cc(Cl)cc(Cl)c2)O[C@@H]1CO | -1 | 31 | -26 | -1 | · | · | · | ·
COc1ccc2c3c(n(C)c2c1)[C@H](CO)N(Cc1cc(F)ccc1F)CC31CCN(C(C)=O)CC1 | · | · | -64 | 0 | · | · | · | ·
Cc1ccccc1-c1ccc([C@H]2[C@@H](CO)N3CCCCN(S(=O)(=O)c4ccc(F)cc4)C[C@H]23)cc1 | · | 109* | -67 | -2 | 98* | ? | 12 | 105*
COc1ccc(-c2ccc([C@H]3[C@@H](CO)N4C(=O)CN(C(=O)NC(C)C)C[C@H]34)cc2)cc1 | · | · | -46 | 1 | · | · | · | ·
CC(C)CC#Cc1ccc([C@@H]2[C@@H](CO)N3CCCCN(C(=O)Nc4ccccc4)C[C@@H]23)cc1 | · | 111* | 9 | -1 | 97* | 93 | 30 | 103*
COCC(=O)N1[C@H](CO)[C@@H](c2ccc(C#CCC3CCCC3)cc2)[C@@H]1C#N | · | 60 | -9 | -1 | · | · | · | ·
C[C@@H]1CN([C@@H](C)CO)C(=O)c2cccc(NC(=O)c3cnccn3)c2O[C@@H]1CN(C)Cc1ccc(C(=O)Nc2ccccc2N)cc1 | · | 106* | -92* | -1 | 93 | 84 | 47* | 91*
